Screening results deposited in PubChem by Broad Institute.
Cneo AK release: Cryptococcus neoformans cell lysis inducers, primary screen, AK release luminescence, single concentration. hit rate 0.2% among 360,000. lysis activity, % at 15 µM. C. neoformans lysis, adenylate kinase release luminescence, 4 h; normalised: neutral wells 0, clomiphene wells 100;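 active = mean lysis activity across replicates of at least 80%, whatever share of replicates individually reach that level; inactive = mean lysis activity below 80%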
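Test system: log-phase Cryptococcus neoformans yeast cells; Quantity: yeast cell density of 5 × 10^6 cells/mL; Buffer or medium: YPD; Doses: single compound concentration per well; Timing: 4 h at 37 °C static, read 1 h later; Measured by: AK luminescence; Read-out basis: lysis from increased AK signal; Control set: Clomiphene as positive control.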
HIV Env fusion: inhibitors of HIV-1 Env-driven cell-cell fusion, primary screen, HeLa-JRFL effector, CEM21 target cells, luciferase; inhibition, % at 12.3 µM; hit rate 1.1% among 360,000; AID 651610, 2012;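 active = mean replicate inhibition score of at least 50 and every replicate individually at or above 50; inconclusive = only one of the two criteria met; inactive = mean below 50 and not all replicates reaching 50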
GSIS activator: GLuc luminescence reporter in INS-1E cells, primary screen for activators of glucose-dependent secretion of insulin; INS-1E GLuc reporter insulin secretion, 2-3 h; activation, % at 16.6 µM; hit rate 0.61% among 370,000; AID 743287, 2014;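 active = lowest replicate activation of at least 40%, so every replicate reaches that level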
CDK5 p35 inh: inhibitors of human CDK5/p35 kinase, primary screen, biochemical, single concentration. Cyclin-dependent kinase 5 (Homo sapiens) + Cyclin-dependent kinase 5 activator 1 (Homo …. Recombinant CDK5/p35, ADP-Glo luminescence, 60 min. inhibition, % at 10 µM. hit rate 0.01% among 330,000. AID 488839, 2010;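 active = highest replicate inhibition of at least 50% and at least 75% of replicates reaching 50%; inconclusive = only one of the two criteria met; inactive = both criteria failed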
Target sequence (Q00535 whole entry, looked up): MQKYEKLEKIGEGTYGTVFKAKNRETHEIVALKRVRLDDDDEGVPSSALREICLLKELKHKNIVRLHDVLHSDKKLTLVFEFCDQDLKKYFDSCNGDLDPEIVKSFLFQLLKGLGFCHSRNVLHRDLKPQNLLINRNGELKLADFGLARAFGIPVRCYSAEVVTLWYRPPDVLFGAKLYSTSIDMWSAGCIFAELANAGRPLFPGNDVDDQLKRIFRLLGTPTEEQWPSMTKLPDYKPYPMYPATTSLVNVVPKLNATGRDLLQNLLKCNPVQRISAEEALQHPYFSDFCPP
Target sequence (Q15078 whole entry, looked up): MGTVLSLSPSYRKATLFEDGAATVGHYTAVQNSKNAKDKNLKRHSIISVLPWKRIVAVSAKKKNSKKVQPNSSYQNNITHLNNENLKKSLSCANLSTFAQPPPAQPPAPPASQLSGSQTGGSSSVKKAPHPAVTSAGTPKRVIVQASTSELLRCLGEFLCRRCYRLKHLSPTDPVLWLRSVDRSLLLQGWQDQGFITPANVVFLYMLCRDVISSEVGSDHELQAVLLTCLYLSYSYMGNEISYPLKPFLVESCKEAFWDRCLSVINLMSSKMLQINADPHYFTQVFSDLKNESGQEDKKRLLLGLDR
PAX8 reporter: inhibitors of PAX8-driven TPO luciferase reporter, primary screen, RMG-I cells, single concentration. AID 652154, 2013. SteadyGlo, 24 h. inhibition, % at 12.6 µM. hit rate 1.2% among 360,000;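 active = mean replicate inhibition at least 60% with every replicate also reaching 60%; inconclusive = only one of the two criteria is met; inactive = mean below 60% and not all replicates reaching 60%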;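 note: luciferase light reporting Pax8 driven TPO promoter activity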
dFosB activator: activators of delta FosB homodimer, primary screen, biochemical, fluorescence polarization, TAMRA-CDK5 oligo, single point; purified delta FosB; percent of positive-control signal above neutral wells; activation, % at 25 µM; hit rate 0.99% among 340,000; AID 493131, 2011;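 active = mean activation above about 17%, with every replicate also reaching it, limit read from the data, passing the limit was not always enough; inconclusive = only one of the two conditions met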
A number is an active result; 0 = inactive; ? = inconclusive; - = no result given; ! = a repeat was not active. Sampled rows, rich in hits. Any-hit rate of the full collection: about 2.9%.

SMILES	Cneo AK release	HIV Env fusion	GSIS activator	CDK5 p35 inh	PAX8 reporter	dFosB activator
CN1C(=O)C2C[C@@]3(Br)c4ccccc4N(OOSc4ccccc4)[C@H]3N2C(=O)[C@@H]1Cc1ccccc1 (stereo partly drawn)	0	76.7	0	0	0	0
CC(=O)N1C[C@@H]2N[C@H](C1)C2c1ccccc1 (stereo partly drawn)	-	-	0	-	-	-
O=c1[nH]c2ccccc2n1C1CCN(C(c2cc3ccccc3o2)c2nnnn2-c2ccc3c(c2)OCCO3)CC1 (stereo not drawn)	0	0	0	-	103.2	-
CC1CCOC(=O)C=CC=CC(=O)OC2CC3OC4C5OC5(C)C(O)CC4(COC(=O)C1O)C2(C)C31CO1 (stereo not drawn)	-	59.0	-	0	103.6	0
CCOc1cc(CNCCc2c[nH]c3ccccc23)cc(Cl)c1OC	-	68.0	-	0	0	0
CC(=O)N1C[C@@H]2C(c3ccc(Br)cc3)[C@H](C1)N2CC1CC1 (stereo partly drawn)	-	-	0	-	-	-
COC(=O)C1=C(c2ccc(OCc3ccccc3)cc2)C[C@@H]2CC[C@H]1N2C(=O)NCc1ccc(C(C)(C)C)cc1	0	0	0	-	85.6	-
CC1=CC2OC3CC4OC(=O)C=CC=CC(C(C)O)OCC(O)C5(C)OC5C(=O)OCC2(CC1O)C4(C)C31CO1 (stereo not drawn)	-	72.7	0	0	101.8	0
C=C1C(=O)O[C@H]2[C@H]1[C@H](OC(=O)CC(=O)O[C@@H]1C[C@@H](C)[C@@H]3C=CC(=O)[C@@]3(C)[C@H]3OC(=O)C(=C)[C@H]13)C[C@@H](C)[C@H]1C=CC(=O)[C@]12C	0	0	0	0	68.4	0
N#Cc1cn(C2OC(CO)C(O)C2O)c2ncnc(N)c12 (stereo not drawn)	-	84.8	0	0	96.3	0
C=C1C(=O)O[C@@H]2C[C@@H](C)[C@@H]3C=CC(=O)[C@@]3(C)[C@@H](OC(=O)CC(=O)O[C@H]3[C@@H]4C(=C)C(=O)O[C@@H]4C[C@@H](C)[C@@H]4C=CC(=O)[C@]43C)[C@H]12	0	108.9	-	0	109.3	0
COC(=O)[C@H]1[C@H](CO)[C@H]2Cn3c(ccc(/C=C/c4ccccc4)c3=O)[C@@H]1N2C(=O)C1CC1	0	-	0	-	-	-
COC(=O)C1=C(c2ccc(OCc3ccccc3)cc2)C[C@@H]2CC[C@H]1N2C(=O)NCc1ccc([N+](=O)[O-])cc1	0	0	0	0	68.3	0
O=c1[nH]c2ccccc2n1C1CCN(C(c2cccc3ccccc23)c2nnnn2-c2ccc3c(c2)OCCO3)CC1 (stereo not drawn)	0	0	0	-	98.0	-
CC(O)C1C=CC=CC(=O)OC2CC3OC4C5OC5(C)C(O)CC4(COC(=O)C(O)C(C)CCO1)C2(C)C31CO1 (stereo not drawn)	-	69.7	0	0	112.7	0
CC1CCC(C(C)C)C(OC(=O)Cn2c(COc3ccccc3)[n+](C)c3ccccc32)C1 (stereo not drawn)	0	77.9	153.7	0	90.8	0
O=C(Cc1ccccn1)N1CCCCN2[C@H](CO)[C@H](c3ccc(C#Cc4ccccc4)cc3)[C@H]2C1	0	-	0	-	0	-
Cc1cccc(C)c1-n1nnnc1C(c1cccc2ccccc12)N1CCC(n2c(=O)[nH]c3ccccc32)CC1 (stereo not drawn)	0	74.3	0	-	0	-
COC(=O)[C@H]1[C@H](CO)[C@H]2Cn3c(ccc(-c4ccccc4F)c3=O)[C@@H]1N2	0	0	0	-	0	-
CC(=O)OC1CC2OC3C=C(C)CCC3(C)C1(C)C21CO1 (stereo not drawn)	0	-	0	-	-	-
C[C@@H]1CN([C@@H](C)CO)C(=O)CCCn2nncc2CO[C@H]1CN(C)C(=O)Oc1cccc2ccccc12	87.9!	0	0	-	0	-
O=C(Cc1cccnc1)N1CCCCN2[C@@H](CO)[C@@H](c3ccc(C#CC4CC4)cc3)[C@@H]2C1	0	-	-	-	0	-
COC(=O)C1=C(c2cccc(OCc3ccccc3)c2)C[C@@H]2CC[C@H]1N2C(=O)NCc1cccc(C(F)(F)F)c1	0	0	0	0	0	0
COc1ccc(C(c2nnnn2-c2ccc(OC)cc2)N2CCC(n3c(=O)[nH]c4ccccc43)CC2)cc1 (stereo not drawn)	0	0	0	-	0	-
CC=Cc1ccc2n(c1=O)C[C@H]1[C@H](CO)[C@@H](C(=O)O)[C@@H]2N1S(=O)(=O)c1ccccc1F (mixture of isomers)	0	0	0	-	0	-
SMILES	Cneo AK release	HIV Env fusion	GSIS activator	CDK5 p35 inh	PAX8 reporter	dFosB activator
COC(=O)C1=C(c2ccc(OC(F)(F)F)cc2)C[C@@H]2CC[C@H]1N2C(=O)N1CCCCC1	0	75.1	-	0	0	0
COC(=O)C1=C(c2cccc(OCc3ccccc3)c2)C[C@@H]2CC[C@H]1N2C(=O)NCc1cc(C)oc1C(F)(F)F	0	0	0	0	63.3	0
Cc1cccc(C)c1-n1nnnc1C(c1cccs1)N1CCC(n2c(=O)[nH]c3ccccc32)CC1 (stereo not drawn)	0	0	0	-	0	-
Cc1ccccc1-c1ccc([C@H]2[C@@H](CO)N3CCCCN(C(=O)Cc4ccccn4)C[C@@H]23)cc1	0	-	0	-	0	-
COc1cccc(-c2ccc3c(c2)C2c4cnnn4-c4ccccc4C(=O)N2CC3)c1 (stereo not drawn)	-	0	0	-	0	-
O=C(O)[C@@H]1[C@@H](CO)[C@@H]2Cn3c(ccc(-c4cccc(F)c4)c3=O)[C@H]1N2CCc1ccccc1	0	-	0	-	0	-
COC(=O)[C@H]1[C@H](CO)[C@H]2Cn3c(ccc(C4=CCCC4)c3=O)[C@@H]1N2Cc1ccccn1	0	-	0	-	-	-
COC(=O)[C@H]1[C@H](CO)[C@H]2Cn3c(ccc(C4=CCCCC4)c3=O)[C@@H]1N2CC1CC1	0	-	0	-	-	-
CC1=CC2OC3CC4OC(=O)C=CC=CC(=O)OCCC(C)C(O)C(=O)OCC2(CC1)C4(C)C31CO1 (stereo not drawn)	-	?	-	0	102.2	0
COC(=O)C1=C(c2ccc(OCc3ccccc3)cc2)C[C@@H]2CC[C@H]1N2C(=O)NCc1ccccc1	0	0	0	0	0	0
C=C1C(=O)O[C@H]2C[C@@H](C)[C@@H]3C=CC(=O)[C@@]3(C)C[C@H]12	-	0	0	-	108.4	-
COC(=O)C1=C(c2cccc(OCc3ccccc3)c2)C[C@@H]2CC[C@H]1N2C(=O)NCc1ccc([N+](=O)[O-])cc1	0	0	0	0	0	0
